Consider 36 compounds from ChEMBL document CHEMBL4765399, “Design, synthesis, and biological evaluation of 5-((8-methoxy-2-methylquinolin-4-yl)amino)-1H-indole-2-carbohydrazide derivatives as novel Nur77 modulators” (Eur J Med Chem, 2020).

SMILES strings stand for the structures. Where only a bound is given, the exact number is not on record here.

One assay has as its system HepG2. Nature of the assay: Antiproliferative activity against human HepG2 cells assessed as reduction in cell viability incubated for 48 hrs by MTT assay. Conditions: HepG2, 48 h. It counts as functional, cell-based. A digest of the protocol:
(§1)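 MTT assay after 48 h exposure at six concentrations, range chosen by cytotoxicity. Inhibition = (ODcontrol − ODtest)/ODcontrol × 100%; IC50 is the concentration halving OD versus untreated cells. Means ± SD of three independent determinations. HepG2 and SMMC-7721 grown in DMEM, QGY-7703 and LO2 in RPMI 1640, with 10% FBS at 37 °C.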
(In general: Formazan colour is commonly taken as a measure of viable cells.)

For another assay, the system named is QGY-7703. Kind of assay: Antiproliferative activity against human QGY-7703 cells assessed as reduction in cell viability incubated for 48 hrs by MTT assay. The class given is functional, cell-based. The following applies: QGY-7703, 48 h. A digest of the protocol: as §1
The subject of a further assay is SMMC-7721. Kind of assay: Antiproliferative activity against human SMMC-7721 cells assessed as reduction in cell viability incubated for 48 hrs by MTT assay. It counts as functional, cell-based. The following applies: SMMC-7721, 48 h. In outline: as §1
The next assay has as its system L02. Nature of the assay: Cytotoxicity against human L02 cells assessed as reduction in cell viability incubated for 48 hrs by MTT assay. The following applies: L02, 48 h. It counts as cell-based. A digest of the protocol: as §1
Assay [1] deals with Nuclear receptor subfamily 4immunitygroup A member 1 (Homo sapiens, UniProt P22736). Nature of the assay: Binding affinity to Nur77 ligand binding domain (unknown origin) at 10 uM by surface plasmon resonance analysis. Conditions: filed as modulator. In outline:
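Single-concentration SPR screen at 10.0 µM against Nur77-LBD; binding given as RU response.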

Sequence of Nuclear receptor subfamily 4immunitygroup A member 1 (P22736 whole entry, the tested form may be a part): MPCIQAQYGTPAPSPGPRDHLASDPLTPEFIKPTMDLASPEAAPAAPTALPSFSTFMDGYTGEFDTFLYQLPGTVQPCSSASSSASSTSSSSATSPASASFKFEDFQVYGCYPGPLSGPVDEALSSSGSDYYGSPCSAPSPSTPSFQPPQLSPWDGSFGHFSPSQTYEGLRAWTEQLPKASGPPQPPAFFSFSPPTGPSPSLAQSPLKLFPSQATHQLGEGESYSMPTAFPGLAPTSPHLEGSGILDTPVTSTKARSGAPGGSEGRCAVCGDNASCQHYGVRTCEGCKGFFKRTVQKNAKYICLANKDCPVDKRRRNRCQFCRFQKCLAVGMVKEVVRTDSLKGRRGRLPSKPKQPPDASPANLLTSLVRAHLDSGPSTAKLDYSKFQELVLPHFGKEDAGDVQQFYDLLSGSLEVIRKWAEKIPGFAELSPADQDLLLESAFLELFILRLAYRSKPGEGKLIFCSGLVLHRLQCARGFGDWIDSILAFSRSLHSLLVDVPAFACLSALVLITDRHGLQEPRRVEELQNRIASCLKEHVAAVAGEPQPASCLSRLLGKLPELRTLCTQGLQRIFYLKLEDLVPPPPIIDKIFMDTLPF

Regarding `COc1cccc2c(Nc3ccc4[nH]c(C(=O)N/N=C/c5ccccc5F)cc4c3)cc(C)nc12`, the IC50 in the assay with HepG2 came out at 1.22 µM; with QGY-7703, 5.42 µM; with SMMC-7721 it was 1.38 µM; with L02, 2.48 µM.

In the case of `COc1cccc(/C=N/NC(=O)c2cc3cc(Nc4cc(C)nc5c(OC)cccc45)ccc3[nH]2)c1`, the concentration for half-maximal inhibition (IC50) is over 20 µM in the assay with HepG2, over 20 µM in the assay with QGY-7703, 1.75 µM in the assay on SMMC-7721 and 9.85 µM in the assay with L02.

In the case of `COc1cccc2c(Nc3ccc4[nH]c(C(=O)N/N=C/c5cc6ccccc6nc5Cl)cc4c3)cc(C)nc12`, the IC50 with HepG2 was over 20 µM; with QGY-7703, 9.31 µM; with SMMC-7721, 18.8 µM; with L02, over 20 µM.

For the compound `O=C(O)c1ccc2cc(-c3ccc(O)c(C45CC6CC(CC(C6)C4)C5)c3)ccc2c1` [O-DEMETHYLATED ADAPALENE], the IC50 in the assay on HepG2 turned out to be 2.93 µM; with QGY-7703 it was 2.38 µM; in the assay on SMMC-7721 it was 5.25 µM; in the assay on L02 it was 10.1 µM.

As for `COc1cc(/C=N/NC(=O)c2cc3cc(Nc4cc(C)nc5c(OC)cccc45)ccc3[nH]2)cc(OC)c1OC`, the half-maximal inhibitory concentration (IC50) in the assay on HepG2, in the assay on QGY-7703, with SMMC-7721 and with L02 was over 20 µM in each case.

Take `COc1cccc(OC)c1/C=N/NC(=O)c1cc2cc(Nc3cc(C)nc4c(OC)cccc34)ccc2[nH]1`: the 50% inhibitory concentration (IC50) is 7.52 µM in the assay on HepG2, over 20 µM in the assay on QGY-7703, 11.7 µM with SMMC-7721 and 7.31 µM in the assay on L02.

`COc1cccc2c(Nc3ccc4[nH]c(C(=O)N/N=C/c5ccc(O)cc5)cc4c3)cc(C)nc12`: the half-inhibitory concentration (IC50) in the assay on HepG2 was over 20 µM; with QGY-7703, 14.1 µM; in the assay with SMMC-7721 it was over 20 µM; in the assay with L02, 9.31 µM.

Turning to `COc1cccc2c(Nc3ccc4[nH]c(C(=O)N/N=C/c5ccncc5)cc4c3)cc(C)nc12`, the half-inhibitory concentration (IC50) in the assay with HepG2, in the assay with QGY-7703, with SMMC-7721 and in the assay with L02 was over 20 µM each time.

For the compound `COc1ccc(/C=N/NC(=O)c2cc3cc(Nc4cc(C)nc5c(OC)cccc45)ccc3[nH]2)cc1`, the IC50 was 0.69 µM with HepG2, over 20 µM with QGY-7703, 1.21 µM with SMMC-7721 and 0.76 µM with L02. This compound had an Activity in assay [1] of 88.2 RU.

With `COc1cccc2c(Nc3ccc4[nH]c(C(=O)N/N=C/c5cc(O)ccc5O)cc4c3)cc(C)nc12`, the half-inhibitory concentration (IC50) in the assay on HepG2, with QGY-7703, with SMMC-7721 and in the assay with L02 was over 20 µM in each case.

Take `COc1cccc2c(Nc3ccc4[nH]c(C(=O)N/N=C/c5ccccn5)cc4c3)cc(C)nc12`: the half-maximal inhibitory concentration (IC50) in the assay on HepG2 was 14.7 µM; in the assay on QGY-7703, over 20 µM; with SMMC-7721, 4.37 µM; with L02, 10.3 µM.

`COc1cccc2c(Nc3ccc4[nH]c(C(=O)N/N=C/c5cccc(C)c5)cc4c3)cc(C)nc12`: the IC50 was 2.92 µM in the assay on HepG2, 1.74 µM in the assay with QGY-7703, 3.14 µM with SMMC-7721 and 3.16 µM with L02.

With `COc1cccc2c(Nc3ccc4[nH]c(C(=O)N/N=C/c5ccccc5Cl)cc4c3)cc(C)nc12`, the IC50 was 1.24 µM with HepG2, 1.06 µM in the assay on QGY-7703, 0.98 µM in the assay with SMMC-7721 and 3.68 µM in the assay on L02.

For the compound `COc1cc(/C=N/NC(=O)c2cc3cc(Nc4cc(C)nc5c(OC)cccc45)ccc3[nH]2)cc(OC)c1`, the IC50 in the assay with HepG2, in the assay with QGY-7703, in the assay with SMMC-7721 and in the assay with L02 was over 20 µM throughout.

On to `COc1ccc(/C=N/NC(=O)c2cc3cc(Nc4cc(C)nc5c(OC)cccc45)ccc3[nH]2)c(OC)c1`, for which the IC50 with HepG2 turned out to be 7.47 µM; with QGY-7703, 5 µM; in the assay with SMMC-7721, 16.2 µM; in the assay on L02, 5.72 µM.

As for `COc1cccc2c(Nc3ccc4[nH]c(C(=O)N/N=C/c5ccc[nH]5)cc4c3)cc(C)nc12`, the IC50 in the assay on HepG2, in the assay with QGY-7703, in the assay with SMMC-7721 and in the assay on L02 was over 20 µM in each case.

On to `COc1cccc2c(Nc3ccc4[nH]c(C(=O)N/N=C/c5cc(C(F)(F)F)ccc5Br)cc4c3)cc(C)nc12`, for which the concentration for half-maximal inhibition (IC50) with HepG2 was over 20 µM; in the assay with QGY-7703, 12.7 µM; with SMMC-7721, over 20 µM; in the assay on L02, over 20 µM.

Take `COc1cccc2c(Nc3ccc4[nH]c(C(=O)N/N=C/c5cccnc5)cc4c3)cc(C)nc12`: the IC50 in the assay with HepG2, in the assay on QGY-7703, with SMMC-7721 and with L02 was over 20 µM in each case.

As to `COc1cccc2c(Nc3ccc4[nH]c(C(=O)N/N=C/c5cccc(C(F)(F)F)c5)cc4c3)cc(C)nc12`, the IC50 with HepG2 was 4.19 µM; in the assay on QGY-7703, 5.39 µM; in the assay with SMMC-7721, over 20 µM; with L02, 13.5 µM.

As to `COc1ccc(/C=N/NC(=O)c2cc3cc(Nc4cc(C)nc5c(OC)cccc45)ccc3[nH]2)cc1C(F)(F)F`, the concentration for half-maximal inhibition (IC50) in the assay with HepG2 worked out at 1.98 µM; in the assay with QGY-7703, 0.4 µM; in the assay on SMMC-7721 it was 0.73 µM; with L02, 5.23 µM. The same compound returned an Activity in assay [1] of 91 RU.

Consider `COc1ccc(/C=N/NC(=O)c2cc3cc(Nc4cc(C)nc5c(OC)cccc45)ccc3[nH]2)cc1OC`, for which the 50% inhibitory concentration (IC50) with HepG2, with QGY-7703, with SMMC-7721 and in the assay with L02 was over 20 µM throughout.

Consider `COc1cccc2c(Nc3ccc4[nH]c(C(=O)N/N=C/c5cccs5)cc4c3)cc(C)nc12`, for which the IC50 came out at 5.44 µM in the assay on HepG2, 1.53 µM with QGY-7703, 6.49 µM in the assay with SMMC-7721 and 6.33 µM in the assay with L02.

With `COc1ccccc1/C=N/NC(=O)c1cc2cc(Nc3cc(C)nc4c(OC)cccc34)ccc2[nH]1`, the half-inhibitory concentration (IC50) was found to be 2.1 µM in the assay on HepG2, 3.4 µM in the assay with QGY-7703, 4.58 µM with SMMC-7721 and 5.17 µM in the assay with L02.

As for `COc1ccc(/C=N/NC(=O)c2cc3cc(Nc4cc(C)nc5c(OC)cccc45)ccc3[nH]2)c(OC)c1OC`, the half-inhibitory concentration (IC50) in the assay with HepG2 worked out at 6.32 µM; in the assay with QGY-7703 it was 3.78 µM; in the assay with SMMC-7721, 8.43 µM; in the assay on L02 it was 13.7 µM.

As to `COc1cccc2c(Nc3ccc4[nH]c(C(=O)N/N=C/c5ccc([N+](=O)[O-])cc5O)cc4c3)cc(C)nc12`, the concentration for half-maximal inhibition (IC50) in the assay on HepG2, in the assay on QGY-7703, in the assay with SMMC-7721 and with L02 was over 20 µM throughout.

As for `CC1=C(O)C(=O)C=C2C1=CC=C1[C@@]2(C)CC[C@@]2(C)[C@@H]3C[C@](C)(C(=O)O)CC[C@]3(C)CC[C@]12C` [CELASTROL], the half-maximal inhibitory concentration (IC50) with HepG2 came out at 1.3 µM; in the assay with QGY-7703 it was 2.43 µM; in the assay with SMMC-7721, 1.07 µM; with L02, 1.94 µM.

Regarding `COc1cccc2c(Nc3ccc4[nH]c(C(=O)N/N=C/c5ccc(C#N)cc5)cc4c3)cc(C)nc12`, the 50% inhibitory concentration (IC50) was 10.4 µM in the assay with HepG2, 2.36 µM in the assay on QGY-7703, over 20 µM in the assay with SMMC-7721 and 2.8 µM in the assay with L02.

For `COc1cccc2c(Nc3ccc4[nH]c(C(=O)N/N=C/c5ccc(F)c(C(F)(F)F)c5)cc4c3)cc(C)nc12`, the concentration for half-maximal inhibition (IC50) with HepG2 is 2.17 µM; with QGY-7703, 2.43 µM; in the assay with SMMC-7721 it was over 20 µM; with L02, over 20 µM.

Regarding `COc1ccc(/C=N/NC(=O)c2cc3cc(Nc4cc(C)nc5c(OC)cccc45)ccc3[nH]2)cc1Br`, the IC50 in the assay with HepG2 was over 20 µM; in the assay with QGY-7703, 1.89 µM; in the assay with SMMC-7721, over 20 µM; in the assay on L02, 1.2 µM.

Turning to `COc1cccc2c(Nc3ccc4[nH]c(C(=O)N/N=C/c5ccnc6ccccc56)cc4c3)cc(C)nc12`, the half-maximal inhibitory concentration (IC50) in the assay with HepG2 is over 20 µM; in the assay with QGY-7703 it was 15.5 µM; with SMMC-7721 it was over 20 µM; in the assay with L02, over 20 µM.

As to `COc1ccc(/C=N/NC(=O)c2cc3cc(Nc4cc(C)nc5c(OC)cccc45)ccc3[nH]2)c2ccccc12`, the concentration for half-maximal inhibition (IC50) in the assay with HepG2 is 16.6 µM; with QGY-7703, 4.61 µM; in the assay on SMMC-7721, 11 µM; with L02, 9.16 µM.

In the case of `COc1ccc2[nH]c(C)c(/C=N/NC(=O)c3cc4cc(Nc5cc(C)nc6c(OC)cccc56)ccc4[nH]3)c2c1`, the IC50 in the assay on HepG2 is 6.62 µM; in the assay with QGY-7703 it was 14.1 µM; in the assay on SMMC-7721, over 20 µM; in the assay with L02, over 20 µM.

In the case of `COc1cccc(/C=N/NC(=O)c2cc3cc(Nc4cc(C)nc5c(OC)cccc45)ccc3[nH]2)c1OC`, the IC50 came to 1.09 µM in the assay on HepG2, 1.96 µM in the assay with QGY-7703, 4.89 µM with SMMC-7721 and 2.79 µM in the assay on L02.

As to `COc1cccc2c(Nc3ccc4[nH]c(C(=O)N/N=C/c5ccc(O)cc5O)cc4c3)cc(C)nc12`, the IC50 was 8.15 µM with HepG2, over 20 µM in the assay on QGY-7703, over 20 µM in the assay with SMMC-7721 and 15.9 µM in the assay with L02.

In the case of `COc1cccc2c(Nc3ccc4[nH]c(C(=O)N/N=C/c5cc(C(C)(C)C)c(O)c(C(C)(C)C)c5)cc4c3)cc(C)nc12`, the IC50 with HepG2 is 7.45 µM; in the assay on QGY-7703, 4.02 µM; with SMMC-7721, over 20 µM; in the assay on L02, 3.54 µM.

With `COc1cccc2c(Nc3ccc4[nH]c(C(=O)N/N=C/c5ccc(C(F)(F)F)cc5C(F)(F)F)cc4c3)cc(C)nc12`, the half-maximal inhibitory concentration (IC50) in the assay with HepG2, with QGY-7703, with SMMC-7721 and in the assay on L02 was over 20 µM in each case.

In general, IC50 refers to the midpoint of a concentration-inhibition curve.
